Measured values reported in ChEMBL document CHEMBL1255190, “The selected flavonol glycoside derived from Sophorae Flos improves glucose uptake and inhibits adipocyte differentiation via activation AMPK in 3T3-L1 cells” (Bioorg Med Chem Lett, 2010).
The source made the active and inactive calls. The rule behind the calls is not given here.

Experiments:
Type in all cases: cell-based
[1] = molecular target: 5'-AMP-activated protein kinase catalytic subunit alpha-2 (Mus musculus) (UniProt Q8BRK8); experiment: Induction of AMPK phosphorylation in mouse 3T3L1 cells at 10 uM by Western blotting; details: 3T3-L1
5'-AMP-activated protein kinase catalytic subunit alpha-2 (Mus musculus), sequence (Q8BRK8 whole entry): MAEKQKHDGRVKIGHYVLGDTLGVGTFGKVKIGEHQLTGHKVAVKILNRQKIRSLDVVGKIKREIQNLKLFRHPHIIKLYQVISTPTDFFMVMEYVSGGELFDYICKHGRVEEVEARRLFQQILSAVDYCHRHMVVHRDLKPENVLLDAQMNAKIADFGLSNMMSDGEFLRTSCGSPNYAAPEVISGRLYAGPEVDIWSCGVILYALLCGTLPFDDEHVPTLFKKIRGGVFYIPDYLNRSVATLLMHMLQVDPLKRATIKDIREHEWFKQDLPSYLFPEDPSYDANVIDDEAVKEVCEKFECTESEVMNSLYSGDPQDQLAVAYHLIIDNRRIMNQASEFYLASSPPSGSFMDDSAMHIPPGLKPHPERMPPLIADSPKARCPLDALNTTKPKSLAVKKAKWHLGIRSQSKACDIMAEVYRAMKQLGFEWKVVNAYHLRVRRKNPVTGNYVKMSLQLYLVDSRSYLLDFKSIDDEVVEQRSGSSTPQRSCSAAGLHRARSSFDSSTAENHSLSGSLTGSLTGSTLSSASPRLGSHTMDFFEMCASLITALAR
How it was run: (§1)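 Mouse 3T3-L1 cells exposed to test compound at 10 uM. Phosphorylated AMPK and its downstream target ACC were detected by western blot. Experiments were run in triplicate, with data given as means ± S.D. Groups were compared by one-way ANOVA with the Newman-Keuls test, significance p < 0.05.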

[2] = molecular target: 5'-AMP-activated protein kinase catalytic subunit alpha-2 (Mus musculus) (UniProt Q8BRK8); experiment: Induction of AMPK-mediated ACC phosphorylation in mouse 3T3L1 cells at 10 uM by Western blotting; details: 3T3-L1; how it was run: as §1
[3] = molecular target: 5'-AMP-activated protein kinase catalytic subunit alpha-2 (Mus musculus) (UniProt Q8BRK8); experiment: Inhibition of AMPK-mediated adipocyte differentiation in mouse 3T3L1 cells; details: 3T3-L1
How it was run: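 Compound (0, 5, 10 or 20 uM) co-applied with MDI differentiation medium on day 0 for 48 h. Differentiation ended at day 6 and lipid droplets were stained with Oil red O. Triplicate runs, means ± S.D.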

3T3-L1 = experiment: Cytotoxicity against mouse 3T3L1 cells at 20 uM after 24 hrs; details: 3t3-l1, 24 h
How it was run: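 3T3-L1 cells exposed to compounds at 5-100 uM for 24 h. Viability was assessed under Mosmann's conditions.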

[4] = molecular target: 5'-AMP-activated protein kinase catalytic subunit alpha-2 (Mus musculus) (UniProt Q8BRK8); experiment: Inhibition of AMPK in mouse 3T3L1 cells assessed as inhibition of C/EBPalpha gene expression by RT-PCR; details: 3T3-L1
How it was run: (§2)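 MDI-induced differentiating 3T3-L1 cells were given 0, 5, 10 or 20 uM. Per the legend, cells were treated for 6 h. RNA was extracted with Trizol and RT-PCR run with specific primers for the adipogenic markers. Triplicate runs; one-way ANOVA with Newman-Keuls test.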

[5] = molecular target: 5'-AMP-activated protein kinase catalytic subunit alpha-2 (Mus musculus) (UniProt Q8BRK8); experiment: Inhibition of AMPK in mouse 3T3L1 cells assessed as inhibition of PPARgamma gene expression by RT-PCR; details: 3T3-L1; how it was run: as §2
[6] = molecular target: 5'-AMP-activated protein kinase catalytic subunit alpha-2 (Mus musculus) (UniProt Q8BRK8); experiment: Inhibition of AMPK in mouse 3T3L1 cells assessed as inhibition of FAS gene expression by RT-PCR; details: 3T3-L1; how it was run: as §2
[7] = molecular target: 5'-AMP-activated protein kinase catalytic subunit alpha-2 (Mus musculus) (UniProt Q8BRK8); experiment: Inhibition of AMPK-mediated glucose uptake in mouse 3T3L1 cells; details: 3T3-L1
How it was run: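 Differentiated 3T3-L1 adipocytes incubated 1 h with 5, 10 or 20 uM, with 200 nM insulin as reference. 2-Deoxy-D-[3H]-glucose uptake was then measured. For AMPK dependence, 10 uM was tested with or without compound C (10 uM). Triplicate runs, means ± S.D., p<0.05.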

[8] = molecular target: 5'-AMP-activated protein kinase catalytic subunit alpha-2 (Mus musculus) (UniProt Q8BRK8); experiment: Inhibition of AMPK in mouse 3T3L1 cells assessed as inhibition of C/EBPalpha level by Western blotting; details: 3T3-L1
How it was run: (§3)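 Western blot of lysates from 3T3-L1 cells undergoing MDI-induced differentiation. Cells received 0, 5, 10 or 20 uM from day 0. Probed for FAS, SREBP-1c, C/EBPa and PPARgamma. Triplicate runs; one-way ANOVA with Newman-Keuls test.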

[9] = molecular target: 5'-AMP-activated protein kinase catalytic subunit alpha-2 (Mus musculus) (UniProt Q8BRK8); experiment: Inhibition of AMPK in mouse 3T3L1 cells assessed as inhibition of PPARgamma level by Western blotting; details: 3T3-L1; how it was run: as §3
[10] = molecular target: 5'-AMP-activated protein kinase catalytic subunit alpha-2 (Mus musculus) (UniProt Q8BRK8); experiment: Inhibition of AMPK in mouse 3T3L1 cells assessed as inhibition of FAS level by Western blotting; details: 3T3-L1; how it was run: as §3
[11] = molecular target: 5'-AMP-activated protein kinase catalytic subunit alpha-2 (Mus musculus) (UniProt Q8BRK8); experiment: Inhibition of AMPK in mouse 3T3L1 cells assessed as inhibition of SREBP1c level by Western blotting; details: 3T3-L1; how it was run: as §3

| Structure (SMILES) | Activity [3] | Activity (3T3-L1) | also measured |
| --- | --- | --- | --- |
| C[C@@H]1O[C@@H](OC[C@H]2O[C@@H](Oc3c(-c4ccc(O)c(O)c4)oc4cc(O)cc(O)c4c3=O)[C@H](O)[C@@H](O)[C@@H]2O)[C@H](O)[C@H](O[C@@H]2O[C@H](CO)[C@@H](O)[C@H](O)[C@H]2O)[C@H]1O | Active | Non-toxic | Activity [1]: Active; Activity [2]: Active; Activity [4]: Active; Activity [5]: Active; Activity [6]: Active; Activity [7]: Active; Activity [8]: Dose-dependent effect; Activity [9]: Dose-dependent effect; Activity [10]: Dose-dependent effect; Activity [11]: Dose-dependent effect |
| O=c1c(O)c(-c2ccc(O)cc2)oc2cc(O)cc(O)c12 [KAEMPFEROL] | Active | Non-toxic | – |
| C[C@@H]1O[C@@H](OC[C@H]2O[C@@H](Oc3c(-c4ccc(O)c(O)c4)oc4cc(O)cc(O)c4c3=O)[C@H](O)[C@@H](O)[C@@H]2O)[C@H](O)[C@H](O)[C@H]1O [RUTIN] | Active | Non-toxic | – |
| O=c1c(O[C@@H]2O[C@H](CO)[C@@H](O)[C@H](O)[C@H]2O)c(-c2ccc(O)cc2)oc2cc(O)cc(O)c12 [ASTRAGALIN] | Active | Non-toxic | – |
| O=c1c(O)c(-c2ccc(O)c(O)c2)oc2cc(O)cc(O)c12 [QUERCETIN] | Active | Non-toxic | Activity [1]: Active; Activity [2]: Active |
| C[C@@H]1O[C@@H](OC[C@H]2O[C@@H](Oc3c(-c4ccc(O)c(O)c4)oc4cc(O)cc(O)c4c3=O)[C@H](O)[C@@H](O)[C@@H]2O)[C@H](O)[C@H](O[C@@H]2OC[C@@H](O)[C@H](O)[C@H]2O)[C@H]1O | Active | Non-toxic | – |
| COc1cc(-c2oc3cc(O)cc(O)c3c(=O)c2O[C@@H]2O[C@H](CO[C@@H]3O[C@@H](C)[C@H](O)[C@@H](O)[C@H]3O)[C@@H](O)[C@H](O)[C@H]2O)ccc1O [NARCISSIN] | Active | Non-toxic | – |
| O=c1c(O[C@@H]2O[C@H](CO)[C@@H](O)[C@H](O)[C@H]2O)c(-c2ccc(O)c(O)c2)oc2cc(O)cc(O)c12 [ISOQUERCETIN] | Active | Non-toxic | – |
| O=c1c(O)c(-c2ccc(O)c(O)c2)oc2cc(O)cc(O[C@@H]3O[C@H](CO)[C@@H](O)[C@H](O)[C@H]3O)c12 | Active | Non-toxic | – |
